Assay results collected from several papers.
Lines come from different studies, so protocols differ.
Target: Serine/threonine-protein kinase 3 (STK3, Homo sapiens, UniProt Q13188)
Sequence (Q13188 1-491, as in one of the studies): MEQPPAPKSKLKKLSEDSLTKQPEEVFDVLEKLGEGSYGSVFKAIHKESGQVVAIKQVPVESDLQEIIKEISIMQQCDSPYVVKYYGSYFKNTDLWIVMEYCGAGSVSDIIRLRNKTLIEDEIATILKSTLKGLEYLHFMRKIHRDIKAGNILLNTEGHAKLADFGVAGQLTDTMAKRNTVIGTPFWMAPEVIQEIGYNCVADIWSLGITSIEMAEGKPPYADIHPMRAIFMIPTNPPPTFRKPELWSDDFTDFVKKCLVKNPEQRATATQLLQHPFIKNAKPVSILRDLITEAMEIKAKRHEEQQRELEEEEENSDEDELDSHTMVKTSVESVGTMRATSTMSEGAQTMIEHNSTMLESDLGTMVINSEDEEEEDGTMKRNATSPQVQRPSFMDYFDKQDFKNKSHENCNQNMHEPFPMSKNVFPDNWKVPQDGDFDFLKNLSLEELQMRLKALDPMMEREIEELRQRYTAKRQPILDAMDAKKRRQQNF

For `CN1CCC2(CC1)NC(=O)c1c(c3ccc(Cl)c(Cl)c3n1C)C2C#N` (racemic), the ΔTm was -0.2 °C (thermal stability; DSF; 10 µM).
With `FC(F)(F)Oc1cccc(-c2cnc3ccc(-c4ccncc4)nn23)c1` the activity vs control was 71% (enzyme activity; inhibitor; radiometric; 5 µM).
For `CCN(CC)c1ccc(C2=NNC(=O)CC2C)cc1[N+](=O)[O-]` (centres unmarked), the remaining activity was 87% (enzyme activity; inhibitor; 10 µM).
`COc1cc2c(N3CCN(C(=O)Nc4ccc(OC(C)C)cc4)CC3)ncnc2cc1OCCCN1CCCCC1` gave a remaining signal of 94.7% (cell-free assay; 0.5 µM).
For `CC(C)(C)C(=O)c1sc(NC2CCCCC2)nc1N`, the remaining activity was 104% (enzyme activity; inhibitor; 10 µM).
`COc1cc2ncnc(Nc3ccc(Oc4ccccc4)cc3C)c2cc1OC` has an inhibition of -4% (enzyme activity; inhibitor; 1 µM).
`Cn1c2c(c3ccccc31)C(C#N)C(C)(C)NC2=O` (centres unmarked) gave a ΔTm of -0.5 °C (thermal stability; DSF; 10 µM).
`CO[C@@H](C)c1c(Nc2ccc([C@H](N(C)C(=O)C3CCS(=O)(=O)CC3)C(F)(F)F)cc2)cnc2cc(Cl)nn12` gave a remaining binding of 92% (cell-free assay; competition with immobilised ligand; 1 µM).
`CCN1CCC2(CC1)NC(=O)c1c(c3ccc(Cl)c(Cl)c3n1C)C2C#N` (racemic) has a ΔTm of -0.1 °C (thermal stability; DSF; 10 µM).
The remaining activity of `Cc1sc(C(=O)NC2COC2)cc1-n1cc(NC(=O)Nc2c(F)cccc2Cl)cn1` is reported as 93.9% (enzyme activity; inhibitor; 10 µM).
With `Cc1ccc(NC(=O)c2ccc(C)c(C(F)(F)F)c2)cc1C#Cc1nn(C2CCC(O)CC2)c2ncnc(N)c12` (centres unmarked) the remaining signal was 63% (cell-free assay; 10 µM).
For `Nc1ncnc2occ(-c3ccc(NC(=O)Nc4cc(C(F)(F)F)ccc4F)cc3)c12`, the remaining signal was 6.6% (cell-free assay; inhibitor; 20 µM).
For `CC/C(=N\NC(=O)NCc1cccc(O)c1)c1ccc(O)c(C)c1O`, the inhibition was -0.5% (enzyme activity; inhibitor; 0.1 µM).
`Cc1ccc(NC(=O)c2ccc(CN3CCN(C)CC3)cc2)cc1Nc1nc(-c2cccnc2)cs1` has a remaining signal of 94.4% (cell-free assay; 0.5 µM).
For `Nc1nc(Nc2ccccc2)sc1C(=O)c1c(F)cccc1F`, the remaining activity was 40% (enzyme activity; inhibitor; 10 µM).
`O=C(O)[C@@H]1[C@@H](Cn2nnc3ccccc3c2=O)CC[C@H]1C(=O)c1ccc(OCCC2CCOCC2)cc1` gave a remaining binding of 100% (cell-free assay; competition with immobilised ligand; 1 µM).
The remaining activity of `CCCOc1ccc(OC)c(F)c1C(=O)c1ccc(C(=O)N[C@@H]2CNC[C@H]2NC(=O)c2ccc3[nH]ncc3c2)cc1` is reported as 85% (enzyme activity; inhibitor; 10 µM).
`CNC(=O)c1cc(Oc2ccc(NC(=O)Nc3ccc(Cl)c(C(F)(F)F)c3)cc2)ccn1` has an inhibition of 7% (cell-free assay; inhibitor; 0.3 µM).
The ΔTm of `Cn1c2c(c3ccc(Cl)c(Cl)c31)C(C#N)C(C)(C)NC2=O` (centres unmarked) is reported as 0.4 °C (thermal stability; DSF; 10 µM).
`Cc1cc(NC(=O)c2cccc3cc(-c4cccc5[nH]nc(N)c45)ccc23)ccc1F` has an activity vs control of 98% (enzyme activity; inhibitor; 0.1 µM).
For `O=C(Nc1cnn(-c2csc(C(=O)NC3COC3)c2)c1)Nc1c(F)cccc1Cl`, the remaining activity was 93.2% (enzyme activity; inhibitor; 5 µM).
`CCN(CC)CCNC(=O)c1c(C)[nH]c(/C=C2\C(=O)Nc3ccc(F)cc32)c1C` gave a remaining signal of 24.8% (cell-free assay; 0.5 µM).
For `CNCc1ccc(-c2cc(-c3nc(-c4ccc(S(=O)(=O)C(C)C)cc4)cnc3N)on2)cc1`, the inhibition was 18% (enzyme activity; inhibitor; 0.4 µM).
`CC1=C(C#N)C(c2ccc3c(c2)c(NC(=O)c2ccccc2C)nn3C)C(C#N)=C(C)N1` gave a remaining binding of 100% (cell-free assay; competition with immobilised ligand; 1 µM).
The inhibition of `CCCS(=O)(=O)Nc1ccc(F)c(C(=O)c2c[nH]c3ncc(-c4ccc(Cl)cc4)cc23)c1F` is reported as under 10% (enzyme activity; inhibitor; 1 µM).
The inhibition of `CCN1CCN(Cc2ccc(NC(=O)c3ccc(C)c(Oc4ccnc5[nH]ccc45)c3)cc2C(F)(F)F)CC1` is reported as -56.5% (target engagement in cells; inhibitor; chemoproteomics; Huh-7; 10 µM).
The remaining signal of `N#CCCc1ccc2c(c1)-c1[nH]c3ccc([N+](=O)[O-])cc3c1CC(=O)N2` is reported as 40.9% (cell-free assay; 0.5 µM).
`CC(C)(C)c1nc2c(s1)c1nc(N)ncc1c1ccc(NS(=O)(=O)c3c(F)cccc3F)c(F)c12` gave a remaining activity of 89% (enzyme activity; inhibitor; radiometric; 1 µM).
With `N#CC1(c2ccccn2)CCN(Cc2cc(C(=O)N3CCCC3)c(=O)n3ccccc23)CC1` the remaining binding was 92% (cell-free assay; competition with immobilised ligand; 1 µM).
The ΔTm of `Cn1c2c(c3ccc(Cl)c(Cl)c31)C(C#N)C1(CCNCC1)NC2=O` (racemic) is reported as 0.3 °C (thermal stability; DSF; 10 µM).
For `CCOC(=O)c1cc2cc(-c3cc(C(=O)NCc4ccc(C(=O)O)cc4)nn3C)ccc2[nH]1`, the remaining binding was 96% (cell-free assay; competition with immobilised ligand; 0.1 µM).
`Cn1c2c(Cl)c(Cl)ccc2c2cc[nH]c(=O)c21` gave a ΔTm of 1.9 °C (thermal stability; DSF; 10 µM).
`Cc1cc(-n2nc(Cc3cc(F)cc(C(F)(F)F)c3)nc2C)ccc1C(N)=O` has a remaining binding of 100% (cell-free assay; competition with immobilised ligand; 1 µM).
`FC(F)c1nc2ccccc2n1-c1nc(N2CCOCC2)nc(N2CCOCC2)n1` has a remaining activity of 92% (enzyme activity; inhibitor; 10 µM).
`Cn1nc(C(F)(F)F)cc1-c1cnc(N2CCc3cc(S(=O)(=O)Nc4c(F)cc(Cl)cc4F)cc(N4CCCC4=O)c32)nc1` has a remaining binding of 90% (cell-free assay; competition with immobilised ligand; 1 µM).
For `Cc1ccc(Nc2nccc(N(C)c3ccc4c(C)n(C)nc4c3)n2)cc1S(N)(=O)=O`, the inhibition was 4% (cell-free assay; inhibitor; 10 µM).
With `O=C(Nc1cccnn1)N1CCC(=Cc2cccc(Oc3ccc(C(F)(F)F)cn3)c2)CC1` the remaining binding was 100% (cell-free assay; competition with immobilised ligand; 1 µM).
With `COc1cc(Nc2cnc(C#N)c(O[C@H](C)CN(C)C)n2)ncc1-c1cnn(C)c1` the remaining activity was 67% (enzyme activity; inhibitor; radiometric; 1 µM).
